Measured values reported in publication PMC10938568 (Science Advances, 2021).

Legend:
TFEB = TFEB activation / nuclear localization; assay type: cell-based
Method in brief: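 FNIP1/2_DKO HeLa expressing WT or LIR FNIP1 were stimulated with two TRPML1-activating agents (2 μM and 1 μM). TFEB was immunostained with primary antibody overnight at 4°C, then Alexa secondary (1:1000) with DAPI for 1 h at RT. TFEB nuclear localization was scored by high-content imaging, ≥1500 cells per condition. Values are means ± SD; unpaired t test.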

FLCN-FNIP1 complex = assay: Co-immunoprecipitation of GABARAP with FLCN-FNIP1; assay type: binding, human; conditions: HEK293T cells, transfected 20 hours
HEK293T cells = assay: LC3 lipidation / GFP-LC3B puncta, WT or ATG13_KO cells; assay type: cell-based, human; conditions: for LC3 lipidation / puncta (in words): HEK293T WT or ATG13_KO, MK6-83 25 μM, C8 2 μM, AZD8055 1 μM
Method in brief: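 HEK293T cells in DMEM with 10% FBS and 1% penicillin/streptomycin at 37°C, 5% CO2, treated over a time course. Lysates denatured in Laemmli buffer at 100°C for 5 min. Immunoblot: primary antibodies in 5% BSA/TBS-0.2% Tween 20 overnight at 4°C; HRP secondaries at 1:20,000 for 1 h at room temperature. GFP-LC3B followed by time-lapse imaging.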

[1] = tested on: primary bone marrow–derived macrophages (BMDMs); assay: LC3 puncta in primary BMDMs, ATG16L1 WT or K490A; assay type: cell-based, mouse; conditions: 1 hour
[2] = tested on: FLCN-FNIP1 complex in HeLa cells; assay: FLCN-FNIP recruitment to membrane fractions, Western blot; assay type: cell-based; conditions: monensin 1uM, C8 2uM, 30 min; WT or TRPML1_KO HeLa
Method in brief: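 HeLa cells (WT or TRPML1_KO) grown in DMEM with 10% FBS and 1% penicillin/streptomycin at 37°C, 5% CO2. 1.5 × 10^6 cells plated the day before treatment. Membrane fractions prepared with a commercial kit and denatured in Laemmli buffer at 100°C for 5 min. Immunoblot: primary antibodies in 5% BSA/TBS-0.2% Tween 20 at 4°C overnight; HRP secondaries at 1:20,000 for 1 h at room temperature.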

FNIP1/2_DKO HeLa cells = assay: GPNMB protein level; assay type: cell-based; conditions: prolonged treatment; WT or LIR FNIP1 in FNIP1/2_DKO HeLa
Method in brief: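 GPNMB, a TFEB/TFE3 target, was read by Western blot in FNIP1/2_DKO HeLa re-expressing WT or LIR-variant FNIP1 after prolonged stimulation to activate TRPML1. Cells were grown at 37°C in 5% CO2. Lysates were denatured in Laemmli buffer (100°C, 5 min). Primary antibody (1:1000 unless noted) was in 5% BSA/TBS-0.2% Tween 20, overnight at 4°C. HRP secondary was 1:20,000, 1 h at RT.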

`CO/C1=C\C(C)=C\[C@@H](C)[C@@H](O)[C@@H](C)C/C(C)=C/C=C/[C@H](OC)[C@@H]([C@@H](C)[C@@H](O)[C@H](C)[C@@]2(O)C[C@@H](O)[C@H](C)[C@@H](C(C)C)O2)OC1=O` [BafA1, bafilomycin A1] was tested, and the “TFEB activation, effect of BafA1 cotreatment (in words)” value (TFEB; BafA1 100 nM, acute, HeLa) was “sufficient to block TFEB activation by TRPML1 agonists; however, it did not affect TFEB activation upon mTOR inhibition”.

“GABARAP: full-length human GABARAP (1 to 117), ATG8 family protein” was tested, and the “interaction with FLCN-FNIP1 complex (in words)” value (FLCN-FNIP1 complex) was “interacts with GABARAP through LIR-dependent binding”.

`Cc1ccc(S(=O)(=O)Nc2ccccc2N2CCCCC2)s1` [MK6-83] was tested, and the “LC3 lipidation / puncta (in words)” value (HEK293T cells) was “rapid conversion of LC3 from its cytoplasmic “I” form to the lipidated, punctate “II” form in both wild-type (WT) and autophagy-deficient cells (ATG13_KO)”.

For `CC1=CC(C)(C)N(C(=O)CN2C(=O)c3ccccc3C2=O)c2ccccc21` [ML-SA1], the “LC3 lipidation / puncta (in words)” value (HEK293T cells) was “rapid conversion of LC3 from its cytoplasmic “I” form to the lipidated, punctate “II” form in both wild-type (WT) and autophagy-deficient cells (ATG13_KO)” and the “LC3 puncta in BMDMs (in words)” value [1] was “unable to induce LC3 puncta in ATG16L1^K490A-expressing cells”.

`CC[C@@]1([C@@H]2O[C@@H]([C@H]3O[C@@](O)(CO)[C@H](C)C[C@@H]3C)C[C@@H]2C)CC[C@H]([C@]2(C)CC[C@]3(C[C@H](O)[C@@H](C)[C@@H]([C@@H](C)[C@@H](OC)[C@H](C)C(=O)O)O3)O2)O1` [monensin] was tested, and the “FLCN-FNIP membrane recruitment (in words)” value [2] was “could induce FLCN-FNIP1 complex sequestration independently of TRPML1” and the “TFEB activation, FNIP1-LIR dependence (in words)” value (TFEB; FNIP1-WT or FNIP1-LIR in FNIP1/2_DKO HeLa, monensin 1uM, 4 hr) was “regulated TFEB activation in an FNIP1-LIR domain–dependent manner”.

In the case of `COc1ccc(-c2ccc3c(N4CCOC[C@@H]4C)nc(N4CCOC[C@@H]4C)nc3n2)cc1CO` [AZD8055], the “TFEB activation versus ATG16L1 allele status (in words)” value (TFEB; ATG16L1_KO HeLa reexpressing ATG16L1 variants) is reported as “activated TFEB irrespective of ATG16L1 allele status”, the “TFEB activation / nuclear accumulation (in words)” value (TFEB; HeLa) is reported as “robust TFEB activation” and the “GPNMB protein levels (in words)” value (FNIP1/2_DKO HeLa cells) is reported as “largely suppressed”. The “LC3 lipidation, sensitivity to BafA1 or PIK-III (in words)” value (HEK293T cells; BafA1 100 nM, PIK-III 5 μM) was “sensitive to the VPS34 inhibitor PIK-III and potentiated with the vacuolater ATPase (V-ATPase) inhibitor bafilomycin A1 (BafA1)” and the “LC3 lipidation / puncta (in words)” value (HEK293T cells) was “able to regulate LC3 lipidation in WT but not ATG13_KO cells”.
